Experimental findings from ChEMBL document CHEMBL2311325, “New structure-activity relationship studies in a series of N,N-bis(cyclohexanol)amine aryl esters as potent reversers of P-glycoprotein-mediated multidrug resistance (MDR)” (Bioorg Med Chem, 2013) are described below.

For orientation: Emax means the greatest response seen or fitted, relative to the assay's reference. Broadly, the IC50 is the concentration needed to halve the response being measured.

Data set [1] has as its target P-glycoprotein (ABCB1) (Homo sapiens, UniProt P08183). Description: Inhibition of P-glycoprotein in human doxorubicin-resistant K562 cells assessed as maximal increase of pirarubicin accumulation by spectrofluorometric analysis relative to control. The format is cell-based. The conditions noted are these: probe pirarubicin.
Data set [2] deals with ATP-dependent translocase ABCB1 (Homo sapiens, UniProt P08183). The experiment in a line: Inhibition of P-glycoprotein in human doxorubicin-resistant K562 cells assessed as half maximal increase of pirarubicin accumulation by spectrofluorometric analysis. The class given is cell-based.
For data set [3], the system named is K562. The experiment in a line: Reversal fold, ratio of doxorubicin IC50 for doxorubicin-resistant human K562 cells in absence of compound to doxorubicin IC50 for doxorubicin-resistant human K562 cells in presence of 0.1 uM of compound. The format is functional. In short, it runs like this:
(§1)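 K562/DOX cells seeded at 3000 cells/well and exposed to doxorubicin (0.001-10 µM) with or without modulator (0.1 or 1.0 µM; DMSO stocks diluted in complete medium) for 72 h at 37 °C, 5% CO2. Viability read by MTT (3 h, DMSO solubilization, 540 nm). Doxorubicin IC50 taken from plotted curves. RF = IC50 without modulator / IC50 with modulator. Quadruplicate cultures.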

The test system of data set [4] is K562. Description: Reversal fold, ratio of doxorubicin IC50 for doxorubicin-resistant human K562 cells in absence of compound to doxorubicin IC50 for doxorubicin-resistant human K562 cells in presence of 1 uM of compound. The format is functional. In short, it runs like this: as §1
The subject of data set [5] is K562. Description: Cytotoxicity against human doxorubicin-resistant K562 cells at 1 uM after 72 hrs by MTT assay. The class given is cell-based. To be noted: k562, 72 h. In short, it runs like this: (§2)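 Intrinsic cytotoxicity of compound alone (no doxorubicin) tested at 1.0 µM on K562 and K562/DOX cells. Cells in exponential growth (3-5 × 10^5 cells/mL) seeded at 3000 cells/well and incubated 72 h at 37 °C, 5% CO2. MTT added for a further 3 h, formazan dissolved in DMSO, absorbance read at 540 nm. Quadruplicate cultures.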
A general note: Formazan colour is commonly taken as a measure of viable cells.

In data set [6] the test system is K562. The experiment in a line: Cytotoxicity against human K562 cells at 1 uM after 72 hrs by MTT assay. The format is cell-based. The conditions noted are these: k562, 72 h. In outline: as §2

Chain of P-glycoprotein (ABCB1) (P08183 whole entry): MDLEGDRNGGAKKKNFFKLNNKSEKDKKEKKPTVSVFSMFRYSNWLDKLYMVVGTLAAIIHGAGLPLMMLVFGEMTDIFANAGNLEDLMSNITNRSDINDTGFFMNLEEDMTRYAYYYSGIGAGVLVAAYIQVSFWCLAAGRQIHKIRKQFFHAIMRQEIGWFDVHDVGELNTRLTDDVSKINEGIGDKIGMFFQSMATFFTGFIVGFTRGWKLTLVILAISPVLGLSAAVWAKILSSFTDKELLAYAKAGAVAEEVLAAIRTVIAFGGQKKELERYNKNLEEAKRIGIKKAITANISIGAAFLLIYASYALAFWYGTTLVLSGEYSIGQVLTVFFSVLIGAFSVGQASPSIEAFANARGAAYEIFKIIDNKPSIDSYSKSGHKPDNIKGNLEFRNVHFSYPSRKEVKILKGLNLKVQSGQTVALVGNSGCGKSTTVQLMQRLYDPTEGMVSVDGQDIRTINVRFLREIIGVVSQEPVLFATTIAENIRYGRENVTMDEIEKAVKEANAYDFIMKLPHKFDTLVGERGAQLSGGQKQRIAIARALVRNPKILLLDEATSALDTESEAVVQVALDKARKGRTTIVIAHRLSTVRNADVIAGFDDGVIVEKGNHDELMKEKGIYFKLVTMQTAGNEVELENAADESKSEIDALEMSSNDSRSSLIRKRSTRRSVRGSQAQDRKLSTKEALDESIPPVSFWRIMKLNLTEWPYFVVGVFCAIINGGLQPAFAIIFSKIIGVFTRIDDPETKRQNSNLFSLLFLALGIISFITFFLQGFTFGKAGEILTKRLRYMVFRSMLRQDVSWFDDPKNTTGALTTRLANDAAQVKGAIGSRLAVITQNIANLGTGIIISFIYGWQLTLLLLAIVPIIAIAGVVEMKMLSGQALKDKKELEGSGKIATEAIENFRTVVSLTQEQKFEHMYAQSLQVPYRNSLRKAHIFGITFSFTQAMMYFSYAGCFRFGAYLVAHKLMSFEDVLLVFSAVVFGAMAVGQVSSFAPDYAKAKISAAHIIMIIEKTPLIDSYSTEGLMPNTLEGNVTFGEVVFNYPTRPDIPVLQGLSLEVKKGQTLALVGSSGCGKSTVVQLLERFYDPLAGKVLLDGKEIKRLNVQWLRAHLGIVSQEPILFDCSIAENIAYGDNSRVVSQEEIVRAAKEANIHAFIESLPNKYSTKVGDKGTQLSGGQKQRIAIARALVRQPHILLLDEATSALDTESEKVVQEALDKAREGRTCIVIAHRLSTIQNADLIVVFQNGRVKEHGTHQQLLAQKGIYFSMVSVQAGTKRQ
Chain of ATP-dependent translocase ABCB1 (P08183 whole entry): as above

Regarding `COc1cc(C#CC(=O)O[C@H]2CC[C@@H](N(C)[C@H]3CC[C@H](OC(=O)C4c5ccccc5-c5ccccc54)CC3)CC2)cc(OC)c1OC` (mixture of isomers), the maximal effect (Emax) in data set [1] was 96%. Moreover, the IC50 in data set [2] is 120 nM.

For the compound `COc1ccc(C(C#N)(CCCNCc2c3ccccc3cc3ccccc23)C(C)C)cc1OC` (centres undefined), the Emax in data set [1] was 70%.

`COc1cc(C#CC(=O)O[C@H]2CC[C@@H](N(C)[C@H]3CC[C@@H](OC(=O)c4cc(OC)c(OC)c(OC)c4)CC3)CC2)cc(OC)c1OC`: the “Ratio IC50” value came out at 2.3 in data set [3] and 4.5 in data set [4]. The Activity entry in data set [5] and in data set [6] was “Non-toxic” in each case. Also, the maximal effect (Emax) in data set [1] worked out at 99%. Further, the IC50 in data set [2] was 70 nM.

As for `COc1cc(C#CC(=O)O[C@H]2CC[C@H](N(C)[C@H]3CC[C@@H](OC(=O)C4c5ccccc5-c5ccccc54)CC3)CC2)cc(OC)c1OC` (mixture of isomers), the Emax in data set [1] turned out to be 91%. The IC50 in data set [2] is 290 nM.

Turning to `COc1cc(/C=C/C(=O)O[C@H]2CC[C@@H](N(C)[C@H]3CC[C@H](OC(=O)C4c5ccccc5-c5ccccc54)CC3)CC2)cc(OC)c1OC` (mixture of isomers), the “Ratio IC50” value in data set [3] was 2.3; in data set [4], 5. Moreover, the Activity entry in data set [5] and in data set [6] was “Non-toxic” throughout. In addition, the Emax in data set [1] stood at 81%. For the same compound, the half-inhibitory concentration (IC50) in data set [2] was found to be 80 nM.

In the case of `COc1cc(/C=C/C(=O)O[C@H]2CC[C@@H](N(C)[C@H]3CC[C@@H](OC(=O)c4cc(OC)c(OC)c(OC)c4)CC3)CC2)cc(OC)c1OC`, the “Ratio IC50” value in data set [4] is recorded as 9.8. The Emax in data set [1] was 80%. For the same compound, in data set [2], the concentration for half-maximal inhibition (IC50) is 30 nM.

On to `COc1cc(C#CC(=O)O[C@H]2CC[C@@H](N(C)[C@H]3CC[C@H](OC(=O)c4cc(OC)c(OC)c(OC)c4)CC3)CC2)cc(OC)c1OC` (mixture of isomers), for which the “Ratio IC50” value was 2 in data set [3] and 8.5 in data set [4]. In addition, the Activity entry in data set [5] and in data set [6] was “Non-toxic” each time. The maximal effect (Emax) in data set [1] came to 99%. In addition, the IC50 in data set [2] stood at 20 nM.

With `COc1cc(CCC(=O)O[C@H]2CC[C@H](N(C)[C@H]3CC[C@@H](OC(=O)c4cc(OC)c(OC)c(OC)c4)CC3)CC2)cc(OC)c1OC` (mixture of isomers), the Emax in data set [1] was 75%. The IC50 in data set [2] worked out at 630 nM.

Consider `COc1cc(/C=C/C(=O)O[C@H]2CC[C@@H](N(C)[C@H]3CC[C@H](OC(=O)c4cc(OC)c(OC)c(OC)c4)CC3)CC2)cc(OC)c1OC`, for which the “Ratio IC50” value in data set [4] came to 20.3. Further, in data set [1], the maximal effect (Emax) was 98%. Moreover, the IC50 in data set [2] amounted to 12 nM.

On to `COc1ccc(C(C(=O)O[C@H]2CC[C@H](N(C)[C@H]3CC[C@@H](OC(=O)C#Cc4cc(OC)c(OC)c(OC)c4)CC3)CC2)c2ccc(OC)cc2)cc1` (mixture of isomers), for which the Emax in data set [1] stood at 76%. Further, the IC50 in data set [2] was 130 nM.

Turning to `COc1cc(C#CC(=O)O[C@H]2CC[C@@H](N(C)[C@H]3CC[C@@H](OC(=O)C4c5ccccc5-c5ccccc54)CC3)CC2)cc(OC)c1OC`, the maximum response (Emax) in data set [1] came to 89%. For the same compound, in data set [2], the IC50 was 50 nM.

Turning to `COc1cc(/C=C/C(=O)O[C@H]2CC[C@H](N(C)[C@H]3CC[C@H](OC(=O)C4c5ccccc5-c5ccccc54)CC3)CC2)cc(OC)c1OC`, the “Ratio IC50” value in data set [3] is on record as 2; in data set [4] it was 2.9. In addition, the Activity entry in data set [5] and in data set [6] was “Non-toxic” each time. Further, in data set [1], the Emax is 94%. Further, the IC50 in data set [2] worked out at 75 nM.

With `COc1cc(/C=C/C(=O)O[C@H]2CC[C@H](N(C)[C@H]3CC[C@H](OC(=O)c4cc(OC)c(OC)c(OC)c4)CC3)CC2)cc(OC)c1OC`, the “Ratio IC50” value in data set [4] is reported as 9.2. Moreover, in data set [1], the maximum response (Emax) was determined as 81%. Also, the concentration for half-maximal inhibition (IC50) in data set [2] was 320 nM.

In the case of `COc1cc(/C=C/C(=O)O[C@H]2CC[C@@H](N(C)[C@H]3CC[C@@H](OC(=O)C4c5ccccc5-c5ccccc54)CC3)CC2)cc(OC)c1OC`, the Emax in data set [1] stood at 90%. Besides, the IC50 in data set [2] turned out to be 180 nM.

In the case of `COc1cc(CCC(=O)O[C@H]2CC[C@@H](N(C)[C@H]3CC[C@H](OC(=O)c4cc(OC)c(OC)c(OC)c4)CC3)CC2)cc(OC)c1OC` (mixture of isomers), the Emax in data set [1] turned out to be 77%. Moreover, the concentration for half-maximal inhibition (IC50) in data set [2] was found to be 350 nM.

Consider `COc1cc(C#CC(=O)O[C@H]2CC[C@H](N(C)[C@H]3CC[C@H](OC(=O)C4c5ccccc5-c5ccccc54)CC3)CC2)cc(OC)c1OC`, for which the Emax in data set [1] was 77%. The IC50 in data set [2] amounted to 500 nM.

Consider `COc1ccc(C(C(=O)O[C@H]2CC[C@@H](N(C)[C@H]3CC[C@@H](OC(=O)C#Cc4cc(OC)c(OC)c(OC)c4)CC3)CC2)c2ccc(OC)cc2)cc1` (mixture of isomers), for which the maximal effect (Emax) in data set [1] is 94%. The IC50 in data set [2] was determined as 120 nM.

Take `COc1cc(CCC(=O)O[C@H]2CC[C@@H](N(C)[C@H]3CC[C@@H](OC(=O)c4cc(OC)c(OC)c(OC)c4)CC3)CC2)cc(OC)c1OC`: the Emax in data set [1] amounted to 76%. Further, in data set [2], the IC50 was 1100 nM.

As for `COc1cc(/C=C/C(=O)O[C@H]2CC[C@H](N(C)[C@H]3CC[C@@H](OC(=O)C4c5ccccc5-c5ccccc54)CC3)CC2)cc(OC)c1OC` (mixture of isomers), the Emax in data set [1] amounted to 99%. The IC50 in data set [2] was 150 nM.

For the compound `COc1ccc(C(C#N)(CCC(=O)O[C@H]2CC[C@H](N(C)[C@H]3CC[C@@H](OC(=O)/C=C/c4cc(OC)c(OC)c(OC)c4)CC3)CC2)C(C)C)cc1OC` (mixture of isomers), the Emax in data set [1] was found to be 88%. Also, in data set [2], the half-maximal inhibitory concentration (IC50) came to 240 nM.

With `COc1cc(CCC(=O)O[C@H]2CC[C@H](N(C)[C@H]3CC[C@H](OC(=O)c4cc(OC)c(OC)c(OC)c4)CC3)CC2)cc(OC)c1OC`, in data set [1], the Emax came out at 76%. In data set [2], the concentration for half-maximal inhibition (IC50) was 610 nM.

In the case of `COc1cc(C#CC(=O)O[C@H]2CC[C@H](N(C)[C@H]3CC[C@H](OC(=O)c4cc(OC)c(OC)c(OC)c4)CC3)CC2)cc(OC)c1OC`, the “Ratio IC50” value in data set [3] was found to be 0.6; in data set [4] it was 1.9. Also, the Activity result in data set [5] and in data set [6] was “Non-toxic” in each case. In data set [1], the maximal effect (Emax) is 99%. For the same compound, in data set [2], the IC50 is 70 nM.

As for `COc1ccc(C(C(=O)O[C@H]2CC[C@@H](N(C)[C@H]3CC[C@H](OC(=O)C#Cc4cc(OC)c(OC)c(OC)c4)CC3)CC2)c2ccc(OC)cc2)cc1` (mixture of isomers), the Emax in data set [1] was determined as 99%. For the same compound, in data set [2], the IC50 stood at 20 nM.

Regarding `COc1ccc(C(C(=O)O[C@H]2CC[C@H](N(C)[C@H]3CC[C@H](OC(=O)C#Cc4cc(OC)c(OC)c(OC)c4)CC3)CC2)c2ccc(OC)cc2)cc1`, the Emax in data set [1] came to 74%. The IC50 in data set [2] turned out to be 140 nM.

As for `COc1ccc(C(C#N)(CCC(=O)O[C@H]2CC[C@@H](N(C)[C@H]3CC[C@@H](OC(=O)/C=C/c4cc(OC)c(OC)c(OC)c4)CC3)CC2)C(C)C)cc1OC` (some centres undefined), the maximal response (Emax) in data set [1] was 99%. The IC50 in data set [2] was determined as 150 nM.

Regarding `COc1ccc(C(C#N)(CCC(=O)O[C@H]2CC[C@H](N(C)[C@H]3CC[C@H](OC(=O)/C=C/c4cc(OC)c(OC)c(OC)c4)CC3)CC2)C(C)C)cc1OC` (some centres undefined), in data set [1], the Emax was 99%. Moreover, the half-inhibitory concentration (IC50) in data set [2] is 140 nM.

Turning to `COc1ccc(C(C#N)(CCC(=O)O[C@H]2CC[C@@H](N(C)[C@H]3CC[C@H](OC(=O)/C=C/c4cc(OC)c(OC)c(OC)c4)CC3)CC2)C(C)C)cc1OC` (mixture of isomers), the entries for the “Ratio IC50” value in data set [3] and in data set [4] were 3 and 10.7, respectively. Further, the Activity result in data set [5] and in data set [6] was “Non-toxic” in each case. The maximum response (Emax) in data set [1] was 89%. For the same compound, in data set [2], the IC50 was 80 nM.

`COc1cc(C#CC(=O)O[C@H]2CC[C@H](N(C)[C@H]3CC[C@@H](OC(=O)c4cc(OC)c(OC)c(OC)c4)CC3)CC2)cc(OC)c1OC` (mixture of isomers): the “Ratio IC50” value in data set [3] is recorded as 1.6; in data set [4], 1.5. Further, the Activity entry in data set [5] and in data set [6] was “Non-toxic” in each case. For the same compound, the maximal effect (Emax) in data set [1] stood at 98%. The IC50 in data set [2] worked out at 80 nM.

`COc1cc(/C=C/C(=O)O[C@H]2CC[C@H](N(C)[C@H]3CC[C@@H](OC(=O)c4cc(OC)c(OC)c(OC)c4)CC3)CC2)cc(OC)c1OC` (mixture of isomers): in data set [4], the “Ratio IC50” value is 7.7. In addition, the Emax in data set [1] came out at 85%. In data set [2], the half-inhibitory concentration (IC50) amounted to 92 nM.
